Measured values reported in ChEMBL document CHEMBL1125597, “Potent inhibitory effect of a series of modified cyclodextrin sulfates (mCDS) on the replication of HIV-1 in vitro” (J Med Chem, 1991).

Columns and labels:
MT4 [1] = test: Compound was evaluated for the anticoagulant activity; assay type: functional, Homo sapiens
Method in brief: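 Zucker activated partial thromboplastin time (APTT) method; value is the concentration (µg/mL) giving 2-fold APTT. Median of 2 or 3 experiments.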

MT4 [2] = test: The minimum concentration for complete inhibition (IC100) of HIV-1 strain KK-1AIDS from human induced CPE in MT-4 cells.; assay type: functional
Method in brief: (§1)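 MT-4 cells infected 1 h with HIV-1 (LAV-1 or patient isolate KK-1 AIDS) at 0.001 TCID50 per cell, unbound virus washed off. Cultured 5 days with compound (12 doses, 0.49–1000 µg/mL); viable cells in infected and mock cultures by trypan blue. Minimum concentration fully preventing CPE; median of 2 or 3 experiments.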

MT4 [3] = test: Compound was evaluated for the minimum concentration for appearance of MT-4 cell toxicity; assay type: functional, Homo sapiens
Method in brief: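 MT-4 cells incubated 5 days with test compound (12 doses, 0.49–1000 µg/mL); lowest concentration at which toxicity appears, viable cells by trypan blue staining in mock-infected cultures. Median of 2 or 3 experiments.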

MOLT-4 [4] = test: Suppressive effect on giant-cell formation against HIV-1LAV-1 in MOLT-4 cells; assay type: functional, Homo sapiens
Method in brief: (§2)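 Uninfected MOLT-4 mixed 1:1 with persistently infected MOLT-4 (HIV-1 LAV-1 or HIV-2 GH-1 carriers), 5×10^5 cells/mL total, cultured 24 h with compound. Viable cells counted by trypan blue exclusion; fusion index = 1 − cells in test well/cells in uninfected MOLT-4 control. Median of 2 or 3 experiments.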

MT4 [5] = test: The minimum concentration for complete inhibition (IC100) of HIV-1 strain LAV-1 from human induced CPE in MT-4 cells.; assay type: functional; method in brief: as §1
MOLT-4 [6] = test: Suppressive effect on giant-cell formation against HIV-2GH-1 in MOLT-4 cells; assay type: functional, Homo sapiens; method in brief: as §2

Row | Compound | APTT (MT4 [1]) | IC100 (MT4 [2]) | Cytotoxicity (MT4 [3]) | Supressive effect (MOLT-4 [4]) | IC100 (MT4 [5]) | Supressive effect (MOLT-4 [6])
1 | COc1ccc(NCC2O[C@@H]3O[C@@H]4C(CNc5ccc(OC)cc5)O[C@@H](O[C@@H]5C(CNc6ccc(OC)cc6)O[C@H](O[C@@H]6C(CNc7ccc(OC)cc7)O[C@H](O[C@@H]7C(CNc8ccc(OC)cc8)O[C@H](O[C@@H]8C(CNc9ccc(OC)cc9)O[C@H](O[C@@H]9C(CNc%10ccc(OC)cc%10)O[C@H](O[C@H]2C(O)C3OS(=O)(=O)[O-])C(OS(=O)(=O)[O-])C9OS(=O)(=O)[O-])C(OS(=O)(=O)[O-])C8OS(=O)(=O)[O-])C(OS(=O)(=O)[O-])C7O)C(OS(=O)(=O)[O-])C6OS(=O)(=O)[O-])C(OS(=O)(=O)[O-])C5OS(=O)(=O)[O-])C(OS(=O)(=O)[O-])C4OS(=O)(=O)[O-])cc1.[Na+].[Na+].[Na+].[Na+].[Na+].[Na+].[Na+].[Na+].[Na+].[Na+].[Na+].[Na+] (stereo partly specified) | 4.3 µg/mL | 31.2 µg/mL | >1000 µg/mL | 5.5 µg/mL | 0.98 µg/mL | 40.2 µg/mL
2 | O=[PH](O)OCC1O[C@H]2O[C@@H]3C(CO[PH](=O)O)O[C@H](O[C@@H]4C(CO[PH](=O)O)O[C@H](O[C@@H]5C(CO[PH](=O)O)O[C@H](O[C@@H]6C(CO[PH](=O)O)O[C@H](O[C@@H]7C(CO[PH](=O)O)O[C@H](O[C@@H]8C(CO[PH](=O)O)O[C@H](O[C@H]1C(O)C2O)C(O)C8Cl)C(O)C7Cl)C(O)C6O[PH](=O)O)C(O)C5Cl)C(O)C4Cl)C(O)C3Cl (stereo partly specified) [CYCLODEXTRIN PHOSPHATE] | 47.2 µg/mL | 40 µg/mL | >1000 µg/mL |  | 31.2 µg/mL | 
3 | O=S(=O)([O-])OCC1O[C@@H]2O[C@@H]3C(COS(=O)(=O)[O-])O[C@H](O[C@@H]4C(COS(=O)(=O)[O-])O[C@@H](O[C@@H]5C(COS(=O)(=O)[O-])O[C@H](O[C@@H]6C(COS(=O)(=O)[O-])O[C@H](O[C@@H]7C(COS(=O)(=O)[O-])O[C@H](O[C@@H]8C(COS(=O)(=O)[O-])O[C@H](O[C@H]1C(O)C2OS(=O)(=O)[O-])C(OS(=O)(=O)[O-])C8O)C(OS(=O)(=O)[O-])C7O)C(OS(=O)(=O)[O-])C6O)C(OS(=O)(=O)[O-])C5O)C(OS(=O)(=O)[O-])C4O)C(OS(=O)(=O)[O-])C3O.[K+].[K+].[K+].[K+].[K+].[K+].[K+].[K+].[K+].[K+].[K+].[K+].[K+].[K+] (stereo partly specified) [CYCLODEXTRIN SULFATE (CDS)] | 2.83 µg/mL | 125 µg/mL | >1000 µg/mL | 60 µg/mL | 31.2 µg/mL | 519 µg/mL
